target: Histamine H1 receptor (Homo sapiens, UniProt P35367); assay: Displacement of [3H]pyrilamine from human histamine H1 receptor expressed in CHO-K1 cells after 60 mins by scintillation counting; type: cell-based; details: not given
Sequence (P35367 whole entry): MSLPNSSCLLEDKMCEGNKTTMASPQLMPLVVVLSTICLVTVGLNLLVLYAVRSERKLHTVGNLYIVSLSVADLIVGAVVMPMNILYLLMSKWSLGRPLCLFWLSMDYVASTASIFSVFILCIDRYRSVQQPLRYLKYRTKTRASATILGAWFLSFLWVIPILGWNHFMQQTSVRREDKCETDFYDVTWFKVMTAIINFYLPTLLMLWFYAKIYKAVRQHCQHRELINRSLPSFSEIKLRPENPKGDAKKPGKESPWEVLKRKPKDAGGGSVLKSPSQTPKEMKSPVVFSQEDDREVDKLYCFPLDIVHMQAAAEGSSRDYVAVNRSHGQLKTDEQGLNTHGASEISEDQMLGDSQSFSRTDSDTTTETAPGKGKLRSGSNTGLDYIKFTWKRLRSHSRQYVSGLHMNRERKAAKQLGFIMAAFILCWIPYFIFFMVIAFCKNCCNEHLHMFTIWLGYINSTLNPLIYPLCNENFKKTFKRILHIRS

SMILES | IC50
Cn1c(N2CCCN(CCCN3c4ccccc4COc4ccc(CC(=O)O)cc43)CC2)cc(=O)n(C)c1=O | 128 nM
Cn1c(N2CCCN(CCCN3c4ccccc4CCc4ccc(CC(=O)O)cc43)CC2)cc(=O)n(C)c1=O | 54 nM
Cn1c(N2CCCN(CC/C=C3/c4ccccc4COc4ccc(CC(=O)O)cc43)CC2)cc(=O)n(C)c1=O | 92 nM
Cn1c(N2CCCN(CC/C=C3/c4ccccc4COc4ccc(C(=O)O)cc43)CC2)cc(=O)n(C)c1=O | 63 nM
Cn1c(N2CCN(CC/C=C3/c4ccccc4COc4ccc(CC(=O)O)cc43)CC2)cc(=O)n(C)c1=O | 84 nM
CC(C(=O)O)c1ccc2c(c1)N(CCCN1CCCN(c3cc(=O)n(C)c(=O)n3C)CC1)c1ccccc1CO2 (stereo not given) | 128 nM
Cn1c(N2CCCN(CCCN3c4ccccc4CCc4ccc(C(=O)O)cc43)CC2)cc(=O)n(C)c1=O | 70 nM
Cn1c(N2CCCN(CC/C=C3/c4ccccc4CCc4ccc(CC(=O)O)cc43)CC2)cc(=O)n(C)c1=O | 135 nM

system: not listed separately; assay: Permeability from apical to basolateral side of human Caco2 cells after 120 mins; details: Caco-2

SMILES | Papp A→B at 2 h
Cn1c(N2CCCN(CCCN3c4ccccc4COc4ccc(CC(=O)O)cc43)CC2)cc(=O)n(C)c1=O | 1.6 ×10⁻⁶ cm/s
Cn1c(N2CCCN(CCCN3c4ccccc4CCc4ccc(CC(=O)O)cc43)CC2)cc(=O)n(C)c1=O | 2.6 ×10⁻⁶ cm/s
Cn1c(N2CCCN(CC/C=C3/c4ccccc4COc4ccc(CC(=O)O)cc43)CC2)cc(=O)n(C)c1=O | 4 ×10⁻⁶ cm/s
Cn1c(N2CCCN(CC/C=C3/c4ccccc4COc4ccc(C(=O)O)cc43)CC2)cc(=O)n(C)c1=O | 3.8 ×10⁻⁶ cm/s
Cn1c(N2CCN(CC/C=C3/c4ccccc4COc4ccc(CC(=O)O)cc43)CC2)cc(=O)n(C)c1=O | 7.3 ×10⁻⁶ cm/s
CC(C(=O)O)c1ccc2c(c1)N(CCCN1CCCN(c3cc(=O)n(C)c(=O)n3C)CC1)c1ccccc1CO2 (stereo not given) | 1.9 ×10⁻⁶ cm/s
Cn1c(N2CCCN(CCCN3c4ccccc4CCc4ccc(C(=O)O)cc43)CC2)cc(=O)n(C)c1=O | 4.4 ×10⁻⁶ cm/s
Cn1c(N2CCCN(CC/C=C3/c4ccccc4CCc4ccc(CC(=O)O)cc43)CC2)cc(=O)n(C)c1=O | 4.8 ×10⁻⁶ cm/s

system: Mus musculus; assay: In vivo antihistaminic activity at histamine H1 receptor in ddY mouse assessed as inhibition of histamine-induced skin vascular permeability at 3 mg/kg, po administered 1 hr before histamine challenge by Evan's blue staining; type: functional; details: not given
Method in brief: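 Female ddY mice, 8 weeks old, dosed orally at 3 mg/kg as a suspension in 0.5% methylcellulose, 1 h before intradermal histamine ([…]) into back skin, following i.v. Evans blue. Mice sacrificed 30 min after histamine; dyed area measured. % inhibition, mean ± SE of six mice.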

SMILES | inhibition in vivo at 3 mg/kg
Cn1c(N2CCCN(CC/C=C3/c4ccccc4COc4ccc(CC(=O)O)cc43)CC2)cc(=O)n(C)c1=O | 32%
Cn1c(N2CCN(CC/C=C3/c4ccccc4COc4ccc(CC(=O)O)cc43)CC2)cc(=O)n(C)c1=O | 53%
Cn1c(N2CCN(CCCN3c4ccccc4Sc4ccc(CC(=O)O)cc43)CC2)cc(=O)n(C)c1=O | 82%
Cn1c(N2CCCN(CCCN3c4ccccc4CCc4ccc(C(=O)O)cc43)CC2)cc(=O)n(C)c1=O | 50%

system: not listed separately; assay: Oral bioavailability in fasted rat at 10 mg/kg after 24 hrs; type: ADME, organism-based; details: in vivo
Method in brief: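 Fasted male rats (n = 3 per route). Dosing: 1 mg/kg i.v. in 5% glucose/0.1 N HCl (9:1), or 10 mg/kg p.o. as a 0.5% methylcellulose suspension. Jugular blood sampled up to 24 h (po: 15, 30 min, 1, 2, 4, 6, 24 h) and plasma stored at -70 °C. AUCs taken from plasma concentration–time courses. BA = (AUCpo/Dpo)/(AUCiv/Div) × 100.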

SMILES | bioavailability
Cn1c(N2CCN(CC/C=C3/c4ccccc4COc4ccc(CC(=O)O)cc43)CC2)cc(=O)n(C)c1=O | 76%
Cn1c(N2CCCN(CCCN3c4ccccc4CCc4ccc(C(=O)O)cc43)CC2)cc(=O)n(C)c1=O | 33%

system: Mus musculus; assay: Antiinflammatory activity in ovalbumin-sensitized BALB/c mouse biphasic allergic model assessed as immediate type reaction at 10 mg/kg, po administered 1 hr before ovalbumin challenge measured 1 hr after elicitation by ear swelling assay; type: functional; details: not given
Method in brief: (§1)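 Female Balb/c mice, 8 weeks old, sensitized i.p. with OVA plus alum. Two weeks later, compound given orally as a 0.5% methylcellulose suspension at 10 mg/kg, 1 h before intradermal OVA into the ear.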

SMILES | inhibition in vivo at 10 mg/kg
CC(C)(C(=O)O)c1ccc(C(O)CCCN2CCC(C(O)(c3ccccc3)c3ccccc3)CC2)cc1 (stereo not given) [FEXOFENADINE] | 61%
CN1CCC(=C2c3ccccc3CC(=O)c3sccc32)CC1 [KETOTIFEN] | 119%
Cn1c(N2CCN(CC/C=C3/c4ccccc4COc4ccc(CC(=O)O)cc43)CC2)cc(=O)n(C)c1=O | 105%
Cn1c(N2CCN(CCCN3c4ccccc4Sc4ccc(CC(=O)O)cc43)CC2)cc(=O)n(C)c1=O | 73%
Cn1c(N2CCCN(CCCN3c4ccccc4CCc4ccc(C(=O)O)cc43)CC2)cc(=O)n(C)c1=O | 30%

system: Mus musculus; assay: Antiinflammatory activity in ovalbumin-sensitized BALB/c mouse biphasic allergic model assessed as late type reaction at 10 mg/kg, po administered 1 hr before ovalbumin challenge measured 24 hrs after elicitation by ear swelling assay; type: functional; details: not given; method in brief: as §1

SMILES | inhibition in vivo at 10 mg/kg
CC(C)(C(=O)O)c1ccc(C(O)CCCN2CCC(C(O)(c3ccccc3)c3ccccc3)CC2)cc1 (stereo not given) [FEXOFENADINE] | 6%
CN1CCC(=C2c3ccccc3CC(=O)c3sccc32)CC1 [KETOTIFEN] | 3%
Cn1c(N2CCN(CC/C=C3/c4ccccc4COc4ccc(CC(=O)O)cc43)CC2)cc(=O)n(C)c1=O | 78%
Cn1c(N2CCN(CCCN3c4ccccc4Sc4ccc(CC(=O)O)cc43)CC2)cc(=O)n(C)c1=O | 64%
Cn1c(N2CCCN(CCCN3c4ccccc4CCc4ccc(C(=O)O)cc43)CC2)cc(=O)n(C)c1=O | 46%

target: T1, Adrenergic receptor alpha-1 (Homo sapiens, UniProt P35348+P25100+P35368); assay: Displacement of [3H]prazosin from human adrenergic alpha1 expressed in CHO-K1 cells after 30 mins by scintillation counting; type: cell-based; details: not given
T1 sequence (P35348 whole entry): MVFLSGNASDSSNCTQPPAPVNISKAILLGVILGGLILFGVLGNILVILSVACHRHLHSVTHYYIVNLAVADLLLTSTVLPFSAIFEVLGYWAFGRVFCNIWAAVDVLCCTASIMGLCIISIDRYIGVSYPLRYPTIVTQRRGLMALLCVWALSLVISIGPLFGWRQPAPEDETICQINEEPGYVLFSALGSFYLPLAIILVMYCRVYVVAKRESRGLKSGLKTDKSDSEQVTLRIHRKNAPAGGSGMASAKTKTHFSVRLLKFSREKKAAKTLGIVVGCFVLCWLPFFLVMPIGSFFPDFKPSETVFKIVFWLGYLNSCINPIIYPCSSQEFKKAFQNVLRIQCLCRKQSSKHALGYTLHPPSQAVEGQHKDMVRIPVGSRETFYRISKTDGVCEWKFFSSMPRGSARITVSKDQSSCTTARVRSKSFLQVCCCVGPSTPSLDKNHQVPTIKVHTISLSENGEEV
T1 sequence (P25100 whole entry): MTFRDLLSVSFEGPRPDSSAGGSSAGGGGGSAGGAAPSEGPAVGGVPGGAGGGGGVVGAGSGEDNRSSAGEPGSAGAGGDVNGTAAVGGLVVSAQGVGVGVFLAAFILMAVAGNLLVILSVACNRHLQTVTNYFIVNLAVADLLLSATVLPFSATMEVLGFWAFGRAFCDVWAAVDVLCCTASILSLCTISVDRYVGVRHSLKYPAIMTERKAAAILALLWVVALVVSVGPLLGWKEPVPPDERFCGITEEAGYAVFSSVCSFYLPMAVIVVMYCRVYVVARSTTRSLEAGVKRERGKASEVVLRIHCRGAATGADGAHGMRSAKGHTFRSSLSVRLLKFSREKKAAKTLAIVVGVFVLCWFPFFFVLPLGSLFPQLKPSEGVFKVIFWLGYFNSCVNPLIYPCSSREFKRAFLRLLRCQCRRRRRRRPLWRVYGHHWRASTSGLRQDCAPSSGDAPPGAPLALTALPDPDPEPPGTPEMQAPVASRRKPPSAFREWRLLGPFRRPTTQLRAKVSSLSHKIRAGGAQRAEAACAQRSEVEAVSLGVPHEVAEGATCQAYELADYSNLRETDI
T1 sequence (P35368 whole entry): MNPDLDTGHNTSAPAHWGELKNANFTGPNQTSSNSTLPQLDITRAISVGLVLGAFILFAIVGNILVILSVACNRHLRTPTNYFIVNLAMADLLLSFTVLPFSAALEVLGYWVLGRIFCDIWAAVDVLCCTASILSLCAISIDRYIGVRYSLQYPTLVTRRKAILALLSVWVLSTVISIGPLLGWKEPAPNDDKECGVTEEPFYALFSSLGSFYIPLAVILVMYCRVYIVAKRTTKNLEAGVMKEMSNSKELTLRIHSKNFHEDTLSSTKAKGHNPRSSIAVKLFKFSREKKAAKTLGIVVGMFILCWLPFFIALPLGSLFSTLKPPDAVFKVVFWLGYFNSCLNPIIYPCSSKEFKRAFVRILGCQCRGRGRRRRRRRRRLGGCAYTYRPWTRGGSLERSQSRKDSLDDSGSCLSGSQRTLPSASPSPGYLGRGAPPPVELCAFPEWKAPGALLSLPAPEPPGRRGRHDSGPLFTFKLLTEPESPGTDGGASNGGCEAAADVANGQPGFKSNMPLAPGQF
Method in brief: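 Membranes from stable recombinant CHO-K1 cells expressing human α1 adrenoceptor were incubated with graded compound concentrations and 0.3 nM [3H]-prazosin in 50 mM Tris-HCl pH 7.6 for 30 min at room temperature. Nonspecific binding was defined with 1 µM prazosin. Samples were filtered on GF/B, washed and scintillation counted; specific binding is total minus nonspecific. Single experiment.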

SMILES | IC50
Cn1c(N2CCN(CC/C=C3/c4ccccc4COc4ccc(CC(=O)O)cc43)CC2)cc(=O)n(C)c1=O | 4800 nM
Cn1c(N2CCN(CCCN3c4ccccc4Sc4ccc(CC(=O)O)cc43)CC2)cc(=O)n(C)c1=O | 430 nM

species on record: Homo sapiens; assay: Ratio of IC50 for human adrenergic alpha1 to IC50 for human histamine H1 receptor; details: not given

SMILES | Ratio IC50
Cn1c(N2CCN(CC/C=C3/c4ccccc4COc4ccc(CC(=O)O)cc43)CC2)cc(=O)n(C)c1=O | 57
Cn1c(N2CCN(CCCN3c4ccccc4Sc4ccc(CC(=O)O)cc43)CC2)cc(=O)n(C)c1=O | 11

species on record: Mus musculus; assay: animal or person; type: functional; details: ddY, po

SMILES | ED70
CN1CCC(=C2c3ccccc3CC(=O)c3sccc32)CC1 [KETOTIFEN] | 0.067 mg/kg
Cn1c(N2CCN(CCCN3c4ccccc4Sc4ccc(CC(=O)O)cc43)CC2)cc(=O)n(C)c1=O | 1.61 mg/kg

species on record: Mus musculus; assay: Ex vivo receptor occupancy of histamine H1 receptor in mouse brain at ED70 after 30 mins by scintillation counting; type: functional; details: not given

SMILES | Activity
CC(C)(C(=O)O)c1ccc(C(O)CCCN2CCC(C(O)(c3ccccc3)c3ccccc3)CC2)cc1 (stereo not given) [FEXOFENADINE] | 12%
Cn1c(N2CCN(CCCN3c4ccccc4Sc4ccc(CC(=O)O)cc43)CC2)cc(=O)n(C)c1=O | 38%

Reference: ChEMBL document CHEMBL1772991, “Synthesis and structure-activity relationship of tricyclic carboxylic acids as novel anti-histamines” (Bioorg Med Chem, 2011)
